Columns and labels:
Type in all cases: functional
Cavia porcellus [1] = assay: Effect on bleeding time when a dose of 9.0 ug/kg/min was administered to guinea pig
In short: (§1)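 Male guinea pigs (250–400 g) received continuous iv infusion of compound in 0.9% saline, with vehicle for controls. Template BT was taken 90 min after infusion start under pentobarbital (25 mg/kg ip), with hind limb shaved the day before and a pressure cuff proximal to the site. Each animal's value is the mean of two cuts; mean ± SE, n = 3. The cut-off is 900 s.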

Cavia porcellus [2] = species on record: Cavia porcellus; assay: In vitro inhibition of ADP induced aggregation in guinea pig platelets
In short: (§2)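 Guinea pig blood was taken by aortic puncture under pentobarbital into 3.15% citrate (1:10). PRP was adjusted to 4 × 10^5 platelets/μL and prewarmed 2 min at 37 °C with compound, stirred. Aggregation was induced with ADP (0.8–1 μM) and read as the change in light transmittance. IC50 with 95% CI.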

[3] = Dose ratio for dose causing prolongation of bleeding time to 3 times the basel value vs ID50 value of ex-vivo ADP-induced platelet aggregation.
In short: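 Template bleeding time and ex vivo ADP aggregation measured in male guinea pigs 90 min after starting continuous iv infusion in 0.9% saline. BT(×3) is the dose prolonging BT to 3 times basal. The ratio is BT(×3) dose divided by the ex vivo ID50 dose.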

Cavia porcellus [4] = species on record: Cavia porcellus; assay: Ex vivo inhibition of ADP induced aggregation in guinea pig platelets
In short: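 Male guinea pigs (250–400 g) were given a continuous iv infusion in 0.9% saline, with vehicle for controls. At 90 min, citrated blood was drawn from the abdominal aorta under anesthesia and PRP was prepared. Aggregation was induced with submaximal ADP and read by light transmittance. ID50 in μg/kg/min with 95% CI, n = 2–5.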

Cavia porcellus [5] = assay: Effect on bleeding time when a dose of 4.0 ug/kg/min was administered to guinea pig; in short: as §1
Cavia porcellus [6] = assay: Effect on bleeding time when a dose of 2.2 ug/kg/min was administered to guinea pig; in short: as §1
Cavia porcellus [7] = assay: Effect on bleeding time when a dose of 10 ug/kg/min was administered to guinea pig; in short: as §1
Cavia porcellus [8] = species on record: Cavia porcellus; assay: In vitro effect on ADP induced platelet aggregation in guinea pig platelet rich plasma; in short: as §2
Homo sapiens [9] = species on record: Homo sapiens; assay: In vitro effect on ADP induced platelet aggregation in human platelet rich plasma
In short: (§3)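 Human blood was collected into 3.8% citrate (1:10). PRP was adjusted to 3 × 10^5 platelets/μL and preincubated 2 min at 37 °C with compound, stirred at 1000 rpm. ADP (1–10 μM) was then added and light-transmittance aggregometry recorded. IC50 with 95% CI, n = 4.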

Homo sapiens [10] = species on record: Homo sapiens; assay: In vitro effect on ADP induced human platelet aggregation; in short: as §3
Homo sapiens [11] = species on record: Homo sapiens; assay: In vitro effect on PAF induced human platelet aggregation
In short: (§4)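 Human citrated (3.8%) PRP adjusted to 3 × 10^5 platelets/μL was stirred and prewarmed 2 min at 37 °C with compound. Submaximal agonist was added (PAF, TRAP or collagen) and aggregation recorded as the change in light transmittance.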

Homo sapiens [12] = species on record: Homo sapiens; assay: In vitro effect on TRAP induced human platelet aggregation; in short: as §4
Homo sapiens [13] = species on record: Homo sapiens; assay: In vitro effect on collagen induced human platelet aggregation; in short: as §4
[14] = In vitro effect on ADP induced platelet aggregation in monkey platelet rich plasma; conditions: Cercopithecidae
In short: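 Monkey blood was drawn into 3.8% citrate (1:10). PRP at 3 × 10^5 platelets/μL was warmed 2 min at 37 °C with compound under stirring. Aggregation was triggered by ADP (30–40 μM) and measured by light transmittance. IC50 with 95% CI, n = 4.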

Cavia porcellus [15] = assay: Effect on bleeding time when a dose of 6.0 ug/kg/min was administered to guinea pig; in short: as §1
Cavia porcellus [16] = assay: Effect on bleeding time when a dose of 3.0 ug/kg/min was administered to guinea pig; in short: as §1
Cavia porcellus [17] = assay: Effect on bleeding time when a dose of 4 ug/kg/min was administered to guinea pig; in short: as §1
Cavia porcellus [18] = assay: Effect on bleeding time when a dose of 5 ug/kg/min was administered to guinea pig; in short: as §1
Cavia porcellus [19] = assay: Effect on bleeding time when a dose of 6.5 ug/kg/min was administered to guinea pig; in short: as §1
Cavia porcellus [20] = assay: Effect on bleeding time when a dose of 8.0 ug/kg/min was administered to guinea pig; in short: as §1
Cavia porcellus [21] = assay: Effect on bleeding time when a dose of 2.5 ug/kg/min was administered to guinea pig; in short: as §1
Cavia porcellus [22] = assay: Effect on bleeding time when a dose of 2 ug/kg/min was administered to guinea pig; in short: as §1
Cavia porcellus [23] = assay: Effect on bleeding time when a dose of 0.2 ug/kg/min was administered to guinea pig; in short: as §1
Cavia porcellus [24] = assay: Effect on bleeding time when a dose of 0.9 ug/kg/min was administered to guinea pig; in short: as §1
Cavia porcellus [25] = assay: Effect on bleeding time when a dose of 1.4 ug/kg/min was administered to guinea pig; in short: as §1
Cavia porcellus [26] = assay: Effect on bleeding time when a dose of 5.0 ug/kg/min was administered to guinea pig; in short: as §1

Row | SMILES | IC50 (Cavia porcellus [2]) | Dissociation ratio [3] | ID50 (Cavia porcellus [4]) | also measured
1 | N=C(N)Nc1ccc(C(=O)NCC[C@H]2C(=O)N(CC(=O)O)CCN2C(=O)CNC(=O)c2ccc(NC(=N)N)cc2)cc1 | 97 nM | <10 | 0.88 µg/min/kg | BT (Cavia porcellus [1]): 800
2 | N=C(N)Cc1ccc(C(=O)NCCC[C@H]2C(=O)N(CC(=O)O)CCN2C(=O)CNC(=O)c2ccc(C(=N)N)cc2)cc1 | 67 nM | 10 | 0.41 µg/min/kg | BT (Cavia porcellus [5]): 620
3 | N=C(N)c1ccc(C(=O)NCCC[C@H]2C(=O)N(CC(=O)O)CCN2C(=O)CNC(=O)c2ccc(C(=N)N)cc2)cc1 | 37 nM | 12 | 0.19 µg/min/kg | BT (Cavia porcellus [6]): 660
4 | N=C(N)NCCCC(=O)NCCC[C@H]1C(=O)N(CC(=O)O)CCN1C(=O)CNC(=O)c1ccc(C(=N)N)cc1 | 88 nM | 21 | 0.47 µg/min/kg | BT (Cavia porcellus [7]): 620
5 | COC(=O)C[C@H]1C(=O)N(CC(=O)O)CCN1C(=O)CNC(=O)c1ccc(C(=N)N)cc1 |  |  |  | IC50 (Cavia porcellus [8]): 43 nM; IC50 (Homo sapiens [9]): 31 nM; IC50 (Homo sapiens [10]): 31 nM; IC50 (Homo sapiens [11]): 29 nM; IC50 (Homo sapiens [12]): 32 nM; IC50 (Homo sapiens [13]): 31 nM; IC50 [14]: 46 nM
6 | N=C(N)c1ccc(C(=O)NCC(=O)N2CCN(CC(=O)O)C(=O)[C@@H]2CCCNC(=O)c2ccc(CCN)cc2)cc1 | 81 nM | 11 | 0.56 µg/min/kg | BT (Cavia porcellus [15]): 860; BT (Cavia porcellus [16]): 270
7 | N=C(N)Nc1ccc(C(=O)NCCC[C@H]2C(=O)N(CC(=O)O)CCN2C(=O)CNC(=O)c2ccc(NC(=N)N)cc2)cc1 | 51 nM | >33 | 0.18 µg/min/kg | BT (Cavia porcellus [15]): 510; IC50 (Cavia porcellus [8]): 51 nM; IC50 (Homo sapiens [9]): 31 nM; IC50 (Homo sapiens [10]): 31 nM; IC50 (Homo sapiens [11]): 30 nM; IC50 (Homo sapiens [12]): 91 nM; IC50 (Homo sapiens [13]): 59 nM; IC50 [14]: 79 nM
8 | N=C(N)Cc1ccc(C(=O)NC[C@H]2C(=O)N(CC(=O)O)CCN2C(=O)CNC(=O)c2ccc(C(=N)N)cc2)cc1 | 57 nM | <10 | 0.42 µg/min/kg | BT (Cavia porcellus [17]): 760
9 | N=C(N)c1ccc(C(=O)NCC(=O)N2CCN(CC(=O)O)C(=O)[C@@H]2CCCNC(=O)CCCCN)cc1 | 210 nM | >5 | 0.94 µg/min/kg | BT (Cavia porcellus [18]): 490
10 | N=C(N)Nc1ccc(C(=O)NCC(=O)N2CCN(CC(=O)O)C(=O)[C@@H]2CNC(=O)c2ccc(NC(=N)N)cc2)cc1 | 140 nM | <10 | 1 µg/min/kg | BT (Cavia porcellus [7]): 720
11 | N=C(N)c1ccc(C(=O)NCC(=O)N2CCN(CC(=O)O)C(=O)[C@@H]2CNC(=O)c2ccc(C(=N)N)cc2)cc1 | 120 nM | <6 | 0.72 µg/min/kg | BT (Cavia porcellus [5]): >900
12 | N=C(N)Nc1ccc(C(=O)NC[C@H]2C(=O)N(CC(=O)O)CCN2C(=O)CNC(=O)c2ccc(C(=N)N)cc2)cc1 | 85 nM | 10 | 0.66 µg/min/kg | BT (Cavia porcellus [19]): 660
13 | N=C(N)c1ccc(C(=O)NCC[C@H]2C(=O)N(CC(=O)O)CCN2C(=O)CNC(=O)c2ccc(C(=N)N)cc2)cc1 | 190 nM | <9 | 0.91 µg/min/kg | BT (Cavia porcellus [20]): 800
14 | N=C(N)Nc1ccc(C(=O)NCC[C@H]2C(=O)N(CC(=O)O)CCN2C(=O)CNC(=O)c2ccc(C(=N)N)cc2)cc1 | 37 nM | 21 | 0.12 µg/min/kg | BT (Cavia porcellus [21]): 820; BT (Cavia porcellus [22]): 410
15 | COc1ccc(C[C@H](NC(=O)c2ccc(C(=N)N)cc2)C(=O)N2CCN(CC(=O)O)C(=O)[C@@H]2CCCNC(=O)c2ccc(C(=N)N)cc2)cc1 | 23 nM | 10 | 0.021 µg/min/kg | 
16 | COc1ccc(C[C@H](NC(=O)c2ccc(C(=N)N)cc2)C(=O)N2CCN(CC(=O)O)C(=O)[C@@H]2CCCCNC(=O)c2ccc(C(=N)N)cc2)cc1 | 12 nM | <5 | 0.041 µg/min/kg | BT (Cavia porcellus [23]): >900
17 | N=C(N)c1ccc(C(=O)NCC(=O)N2CCN(CC(=O)O)C(=O)[C@@H]2CCCNC(=O)CCCCCN)cc1 | 160 nM | <12 | 0.86 µg/min/kg | BT (Cavia porcellus [7]): 780
18 | N=C(N)Nc1ccc(C(=O)NCCC[C@H]2C(=O)N(CC(=O)O)CCN2C(=O)CNC(=O)c2ccc(C(=N)N)cc2)cc1 | 19 nM | 16 | 0.087 µg/min/kg | BT (Cavia porcellus [24]): 490; BT (Cavia porcellus [25]): >900
19 | N=C(N)c1ccc(C(=O)NCCCC[C@H]2C(=O)N(CC(=O)O)CCN2C(=O)CNC(=O)c2ccc(C(=N)N)cc2)cc1 | 150 nM | 6 | 0.79 µg/min/kg | BT (Cavia porcellus [26]): 620

— ChEMBL document CHEMBL1134537, “Potent dibasic GPIIb/IIIa antagonists with reduced prolongation of bleeding time: synthesis and pharmacological evaluation of 2-oxopiperazine derivatives” (J Med Chem, 2001)
